One data set has as its system COMT. The following applies: cited from earlier work; for IC50: read-out: IC50 against COMT.
For data set [1] the following is noted: cited from earlier work.
The format of data set [2] is in vivo, human. Particulars: for Tlag / Tmax: median (minimum - maximum); for Tmax: t max. In outline:
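Plasma was precipitated with acetonitrile plus internal standards, vortexed and centrifuged. Supernatant was diluted with water for validated LC-MS/MS of parent and metabolites, with quantification limit 10 ng/mL and calibration curves and QC samples in every batch. Noncompartmental analysis per subject gave geometric mean (%CV) parameters, with tmax as median (min–max).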

Data set [3] in a line: Metabolite profiling in plasma AUC pool by LC-AMS. In kind it is in vivo, human. Particulars: average, AMS radiodetection. In outline: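 A per-subject plasma AUC pool (Hamilton method) covered at least the last quantifiable time point. Plasma (5 g) was precipitated twice with acetonitrile, evaporated and resuspended in DMSO:acetonitrile:water 20:20:60. LC fractions were measured by AMS, with carbon content in duplicate. Peaks were assigned against spiked synthetic standards (UV 250 nm). Extraction recovery compared pool versus supernatant and reconstituted-extract radioactivity.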

The nature of data set [4]: Metabolite profiling in urine and faeces by LC-MS and off-line radiodetection. The format is in vivo, human. In outline:
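Urine was pooled per subject to ≥80% of recovered radioactivity and concentrated. Faeces were pooled to >90% of excreted radioactivity, plus cross-subject 48-72 h and 96-120 h pools; these were acetonitrile-extracted, dried and reconstituted in acetonitrile:water 20:80. Analysis used accurate-mass LC-MS (± switching, 70 000 resolution, 100-800 amu; HCD MS/MS 17 500) with off-line radiodetection, reported as % administered radioactivity.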

The conditions of data set [5]: cited from earlier work. This is another data set of the same source.
For data set [6] the following is noted: cited from earlier work. The source holds these as a separate data set.
The conditions of data set [7]: rat; cited from earlier work.
The conditions of data set [8]: nonhuman primate [NHP]; cited from earlier work.
Where [9] appears, read: male, human, plasma, oral, 100 mg.

Values joined by “and” are separate entries in the source; they are usually repeats but may differ in a detail not shown here. Identical values can stand only once. Counter-ions that a name gives are not always drawn. Like-named read-outs stand apart in the source and are kept apart here.

Consider nine compounds from PMC9546099 (British Journal of Clinical Pharmacology, 2022).

With `Cc1c(Cl)c(C)[n+]([O-])c(Cl)c1-c1noc(-c2cc(OS(=O)(=O)O)c(O)c([N+](=O)[O-])c2)n1` [BIA 9‐1103, 5-(3-(2,5-dichloro-4,6-dimethyl-1-oxidopyridin-3-yl)-1,2,4-oxadiazol-5-yl)-2-hydroxy-3-nitrophenyl sulfate], the “pharmacological activity on COMT” value in the data set on COMT is “pharmacologically inactive on COMT”. Moreover, the “pharmacological activity on COMT” value with COMT (listed as 3‐O‐sulfate‐opicapone) was “pharmacologically inactive”. Further, the “binding to plasma proteins” value in [1] is listed as “more than 98%”. Also, in data set [2] (plasma, geometric mean (% CV)), the AUCt is reported as 8120 (75.7) ng.h/ml and the C max is on record as 115(48.7) ng/ml. Besides, the Tlag in [2] (plasma) is on record as 1.05 (1.00‐2.00) h. Also, in data set [3], the “% of total circulating radioactivity” value stood at 58.6%.

Broadly, the IC50 is the concentration that inhibits the measured activity by half. On to `COc1c(O)cc(-c2nc(-c3c(C)c(Cl)c(C)[n+]([O-])c3Cl)no2)cc1[N+](=O)[O-]` [BIA 9‐1104, 2,5-dichloro-3-(5-(3-hydroxy-4-methoxy-5-nitrophenyl)-1,2,4-oxadiazol-3-yl)-4,6-dimethylpyridine 1-oxide], for which, in the data set with COMT, the IC50 is 429 nM. Further, in data set [3], the “% of total circulating radioactivity” value was determined as 6.59%.

`Cc1nc(Cl)c(-c2noc(-c3cc(O)c(O)c([N+](=O)[O-])c3)n2)c(C)c1Cl` [BIA 9‐1079, 5-(3-(2,5-dichloro-4,6-dimethylpyridin-3-yl)-1,2,4-oxadiazol-5-yl)-3-nitrobenzene-1,2-diol]: the IC50 with COMT is 128 nM. Also, the plasma concentration in data set [2] (below the limit of quantification in almost all time points) was below 10 ng/mL.

As for `COc1cc(-c2nc(-c3c(C)c(Cl)c(C)[n+]([O-])c3Cl)no2)cc([N+](=O)[O-])c1O` [BIA 9‐1100, 2,5-dichloro-3-(5-(4-hydroxy-3-methoxy-5-nitrophenyl)-1,2,4-oxadiazol-3-yl)-4,6-dimethylpyridine 1-oxide], the “% of total circulating radioactivity” value in data set [3] turned out to be 2.96%.

Turning to `COc1c(OS(=O)(=O)O)cc(-c2nc(-c3c(C)c(Cl)c(C)[n+]([O-])c3Cl)no2)cc1[N+](=O)[O-].c1ccncc1` [BIA 9‐4584, pyridin-1-ium 5-(3-(2,5-dichloro-4,6-dimethyl-1-oxidopyridin-3-yl)-1,2,4-oxadiazol-5-yl)-2-methoxy-3-nitrophenyl sulfate], in [3], the “% of total circulating radioactivity” value amounted to 2.30%.

In general, AUC(0-t) refers to exposure summed from dosing to a finite time, without extrapolation to infinity. What is called Cmax is the peak of the concentration-time curve. By Tmax is commonly meant the time from dosing to the highest level. Regarding `Cc1c(Cl)c(C)[n+]([O-])c(Cl)c1-c1noc(-c2cc(O[C@@H]3O[C@H](C(=O)O)[C@@H](O)[C@H](O)[C@H]3O)c(O)c([N+](=O)[O-])c2)n1` [BIA 9‐1106, 3-(5-(3-((2S,3R,4S,5S,6S)-6-carboxy-3,4,5-trihydroxytetrahydro-2H-pyran-2-yloxy)-4-hydroxy-5-nitrophenyl)-1,2,4-oxadiazol-3-yl)-2,5-dichloro-4,6-dimethylpyridine 1-oxide], in [2] (setting [9]), the AUC(0-t) came to 75 ng·h/mL, the Cmax was found to be 33.6 ng/mL and the Tmax was 2 h. For the same compound, the Tlag in data set [2] (plasma) was 0.75 (0.500‐2.00) h. In data set [4] (average, pooled urine), the “% of the administered radioactivity in urine” value is 1.72% and < 2%.

For `COc1c(O)cc(-c2nc(-c3c(C)c(Cl)c(C)[n+]([O-])c3SC[C@H](N)C(=O)O)no2)cc1[N+](=O)[O-].Cl` [BIA 9‐5049, (R)-2-((2-amino-2-carboxyethyl)thio)-5-chloro-3-(5-(3-hydroxy-4-methoxy-5-nitrophenyl)-1,2,4-oxadiazol-3-yl)-4,6-dimethylpyridine 1-oxide hydrochloride], the “% of total circulating radioactivity” value in data set [3] is reported as 3.72%.

For `COc1cc(-c2nc(-c3c(C)c(Cl)c(C)[n+]([O-])c3Cl)no2)cc([N+](=O)[O-])c1O` [BIA 9‐1101, 2,5-dichloro-3-(5-(4-hydroxy-3-methoxy-5-nitrophenyl)-1,2,4-oxadiazol-3-yl)-4,6 dimethylpyridine 1-oxide], the “% of total circulating radioactivity” value in data set [3] is given as 0.39%.

As a reminder, the AUC(0-inf) is the area under the concentration-time curve extrapolated to infinity. Read a high AUC(0-inf) as more exposure. As a reminder, the half-life is how long it takes for the measured level to halve. A high value points to slow decline. For the compound `Cc1c(Cl)c(C)[n+]([O-])c(Cl)c1-c1noc(-c2cc(O)c(O)c([N+](=O)[O-])c2)n1` [opicapone, 2,5‐dichloro‐3‐(5‐[3,4‐dihydroxy‐5‐nitrophenyl]‐1,2,4‐oxadiazol‐3‐yl)‐4,6‐dimethylpyridine 1‐oxide, reference compound], in data set [5], the “dose proportionality of the pharmacokinetic profile” value is recorded as “dose‐proportional up to 1200 mg”. Besides, in data set [2] (setting [9]), the AUC(0-inf) was 1890 ng·h/mL, the AUC(0-t) came to 1830 ng·h/mL, the Cmax amounted to 600 ng/mL and the half-life is 1 h. Also, the Tmax in data set [2] (setting [9]) was 2 h. Moreover, the Tlag in data set [2] (plasma) is recorded as 0.250 (0.250‐0.500) h. Further, the cytotoxicity result in data set [6] was “not to induce cytotoxicity”. Besides, the “fraction of the dose recovered in faeces” value in data set [7] is “more than 70%”. Further, the “fraction of the dose recovered in faeces” value in [8] is given as “more than 70%”. In data set [3], the “% of total circulating radioactivity” value is 12.1%. In addition, the “% of the administered radioactivity excreted in faeces” value in data set [4] (average, pooled faeces) came out at 22.32%. The “unchanged parent observed in urine” value in data set [4] (in vivo) is given as “Only trace amounts”.
